The structures appear in SMILES notation. Activity calls are given as the source filed them. The calls are words filed in the database; no cut-off is given here.

In test [1] the target is T1, Adenosine receptor A2a (Homo sapiens, UniProt P29274). As to the kind of experiment: Displacement of [3H]ZM241385 human A2AR […] expressed in […] cell membranes incubated for 0.5 hrs. In a few lines: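 HEK293 cell membranes stably expressing hA2AR, 10 μg protein per tube. Buffer 25 mM Tris-HCl pH 7.4, 5 mM MgCl2, 0.1% CHAPS. [3H]ZM241385 displaced by increasing compound concentrations at 25°C for 0.5 h (standard) or 3 h. Nonspecific binding defined with 100 µM NECA. Stopped by GF/B filtration and scintillation counting. Apparent pKi, means ± SEM of three experiments in duplicate. Shift = pKi(3h) − pKi(0.5h).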
T1 sequence (P29274 whole entry): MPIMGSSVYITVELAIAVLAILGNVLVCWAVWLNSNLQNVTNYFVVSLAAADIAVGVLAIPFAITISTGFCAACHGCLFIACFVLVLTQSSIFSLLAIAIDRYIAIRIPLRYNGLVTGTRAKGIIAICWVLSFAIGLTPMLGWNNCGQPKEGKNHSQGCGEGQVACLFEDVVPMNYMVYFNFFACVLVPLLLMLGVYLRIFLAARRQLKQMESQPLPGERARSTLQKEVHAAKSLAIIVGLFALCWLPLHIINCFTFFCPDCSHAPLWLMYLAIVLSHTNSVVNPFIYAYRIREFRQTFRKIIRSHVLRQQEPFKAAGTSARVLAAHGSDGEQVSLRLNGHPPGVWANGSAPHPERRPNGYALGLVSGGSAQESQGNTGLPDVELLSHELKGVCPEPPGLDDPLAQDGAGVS

For test [2], the target named is T1, Adenosine receptor A2a. As to the kind of experiment: Potency shift, difference in pKi for displacement of [3H]ZM241385 human A2AR (1 to 316 residues) expressed in Pichia pastoris SMD1168 cell membranes incubated for 0.5 hrs to pKi for displacement of [3H]ZM241385 human A2AR (1 to 316 residues) expressed in Pichia pastoris SMD1168 cell membranes incubated for 3 hrs.

For another test, the species on record is Homo sapiens. As to the kind of experiment: Selectivity for human A2AR (1 to 316 residues) expressed in Pichia pastoris SMD1168 cell membranes over human A3AR.
Test [3] addresses T1, Adenosine receptor A2a. Description: Displacement of [3H]ZM241385 human A2AR (1 to 316 residues) expressed in Pichia pastoris SMD1168 cell membranes. For orientation: In a radioligand displacement assay an active substance lowers the binding of a labelled ligand.
The target of test [4] is T1, Adenosine receptor A2a. As to the kind of experiment: Covalent binding to human A2AR (1 to 316 residues) expressed in Pichia pastoris SMD1168 cell membranes assessed as radioligand binding level pre-incubated at 1.5 to 5 nM followed by compound wash out before [3H]ZM241385 addition (reference value: 65 +/- 2%).
Test [5] concerns the target T1, Adenosine receptor A2a. As to the kind of experiment: Photoaffinity labelling of purified human A2AR (1 to 316 residues) by SDS-PAGE analaysis. A digest of the protocol: (§1)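 His-tagged hA2AR (residues 1–316) from Pichia pastoris was purified by HisTrap, diluted to 0.1 mg/mL in 25 mM HEPES pH 7.5, 100 mM NaCl, 10 μM LMNG. Incubated with probe at a range of concentrations or 1% DMSO for 1 h on ice. CuAAC click on ice, 1 h: 5.6 mM CuSO4, 33 mM ascorbate, 1.1 mM THPTA, 4.4 μM Cy3-azide. Read-out: SDS-PAGE in-gel fluorescence of the ~47 kDa band, normalized to anti-His immunoblot. pEC50 fitted; three experiments.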

The target in test [6] is T1, Adenosine receptor A2a. Description: Photoaffinity labelling of purified human A2AR (1 to 316 residues) by Western blot analysis. A digest of the protocol:
as §1
(In general: In western blotting, separated proteins are transferred to a membrane and probed.)

Test [7] has as its target T1, Adenosine receptor A2a. As to the kind of experiment: Photoaffinity labelling of purified human A2AR (1 to 316 residues) by SDS-PAGE analaysis pretreated with 10 uM ZM241385 followed by compound addition at 1 uM by competitive labeling assay. A digest of the protocol: (§2)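 Purified hA2AR (0.1 mg/mL) was preincubated 1 h on ice with 10 μM competitor or 1% DMSO. Then labeled with 1 μM probe for 0.5 h on ice. CuAAC with Cy3-azide followed, then SDS-PAGE in-gel fluorescence normalized to anti-His immunoblot. Three experiments; Student's t-test.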

Test [8] concerns the target T1, Adenosine receptor A2a. As to the kind of experiment: Photoaffinity labelling of purified human A2AR (1 to 316 residues) by SDS-PAGE analaysis pretreated with 10 uM LUF7445 followed by compound addition at 1 uM by competitive labeling assay. In a few lines: as §2
The target in test [9] is T1, Adenosine receptor A2a. Description: Photoaffinity labelling of N-terminal FLAG-tagged and C-terminal His-tagged human adenosine A2A receptor expressed in HEK293 cell membranes at 1 uM incubated for 1 hr by SDS PAGE and Western blot analysis based affinity-based protein labeling assay. A digest of the protocol:
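Membranes (1 mg/mL in 50 mM Tris-HCl pH 7.4) came from HEK293 transiently transfected 48 h with FLAG-hA2AR-His. Incubated with probe (0.1–3 μM) or 1% DMSO for 1 h at room temperature. Click at room temperature for 1 h, with CuSO4 added last: 4.4 μM Cy3-azide, 33 mM ascorbate, 1.1 mM THPTA, 5.6 mM CuSO4. Denatured 30 min at 37°C. Read-out: in-gel fluorescence, with anti-FLAG Western blot (~50 kDa).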

Usually Ki stands for a dissociation constant, usually derived from enzyme kinetics or from competition with a known ligand. Low values mean a stronger hold on the target, high ones a looser hold on the target. In general, EC50 refers to the concentration needed to bring the measured effect to its halfway point. A high value points to lower potency in that assay. Take `C#CCN(CCCCCNc1nc(N)n2nc(-c3ccco3)nc2n1)C(=O)c1ccc(S(=O)(=O)F)cc1`: the inhibition constant (Ki) at Adenosine receptor A2a [1] is 3.89 nM. Moreover, on Adenosine receptor A2a [2], the fold change (FC) is 0.41. Moreover, the Selectivity ratio in the test listed under Homo sapiens is below 10. For the same compound, on Adenosine receptor A2a [3], the inhibition entry is “Dose-dependent effect”. Besides, the Activity on Adenosine receptor A2a [4] was 43%; on Adenosine receptor A2a [5], “Dose-dependent effect”. Besides, the response at Adenosine receptor A2a [5] was half-maximal at 794 nM (EC50). The result at Adenosine receptor A2a [6] and on Adenosine receptor A2a [9] was Active. The result on Adenosine receptor A2a [7] and on Adenosine receptor A2a [8] was inactive.

With `Nc1nc(NCCCNC(=O)c2ccc(S(=O)(=O)F)cc2)nc2nc(-c3ccco3)nn12`, the inhibitory constant (Ki) on Adenosine receptor A2a [1] is 5.37 nM. Besides, the fold change (FC) on Adenosine receptor A2a [2] is 0.72.

On to `Nc1nc(NCCCCNC(=O)c2ccc(S(=O)(=O)F)cc2)nc2nc(-c3ccco3)nn12`, for which, on Adenosine receptor A2a [1], the inhibition constant Ki is 6.31 nM and the inhibition entry was “Dose-dependent effect”. For the same compound, the fold change (FC) on Adenosine receptor A2a [2] came to 0.85. Also, the inhibition result on Adenosine receptor A2a [3] is “Dose-dependent effect”.

For `Nc1nc(NCCCCCNC(=O)c2ccc(S(=O)(=O)F)cc2)nc2nc(-c3ccco3)nn12`, the Ki at Adenosine receptor A2a [1] was 2.75 nM. The inhibition result at Adenosine receptor A2a [1] and at Adenosine receptor A2a [3] was “Dose-dependent effect” throughout. Moreover, the fold change (FC) on Adenosine receptor A2a [2] came out at 0.65.

The values are drawn from ChEMBL document CHEMBL4145682, “An Affinity-Based Probe for the Human Adenosine A2A Receptor” (J Med Chem, 2018).
